Structures can show the parent of a compound that is named as a salt. Where two headings read alike, the source gives them in different places.
Experiments:
DAT = DAT (Rattus norvegicus, UniProt P23977); experiment: [3H]MPP+ release at DAT in rat caudate synaptosomes; assay type: biochemical
NET = NET (Rattus norvegicus, UniProt Q63380); experiment: [3H]MPP+ release at NET in rat brain synaptosomes; assay type: biochemical
SERT = SERT (Rattus norvegicus, UniProt P31652); experiment: [3H]5-HT release at SERT in rat brain synaptosomes; assay type: biochemical
Chain of SERT (P31652 whole entry): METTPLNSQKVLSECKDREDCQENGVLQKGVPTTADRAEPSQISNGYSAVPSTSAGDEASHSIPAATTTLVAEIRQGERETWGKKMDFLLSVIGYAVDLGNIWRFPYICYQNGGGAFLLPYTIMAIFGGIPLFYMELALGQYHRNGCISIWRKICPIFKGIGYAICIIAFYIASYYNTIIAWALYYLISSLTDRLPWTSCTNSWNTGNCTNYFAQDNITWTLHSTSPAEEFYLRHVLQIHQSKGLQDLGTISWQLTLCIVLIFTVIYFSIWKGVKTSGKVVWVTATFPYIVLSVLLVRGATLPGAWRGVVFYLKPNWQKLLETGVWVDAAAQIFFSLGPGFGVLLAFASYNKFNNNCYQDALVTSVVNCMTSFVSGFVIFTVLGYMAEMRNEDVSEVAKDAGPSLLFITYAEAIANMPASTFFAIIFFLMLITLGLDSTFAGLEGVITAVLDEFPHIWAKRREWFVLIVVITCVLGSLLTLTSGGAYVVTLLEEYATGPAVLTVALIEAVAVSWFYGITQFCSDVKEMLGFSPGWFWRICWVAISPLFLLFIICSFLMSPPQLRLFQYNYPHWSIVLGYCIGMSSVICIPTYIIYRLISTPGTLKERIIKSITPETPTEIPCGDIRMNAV
Method in brief: (§1)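 Rat synaptosomes in 1 μM reserpine (brain minus caudate/cerebellum for SERT and NET; caudate for DAT), preloaded 1 h in Krebs-phosphate with 5 nM [3H]5-HT (SERT) or 9 nM [3H]MPP+ (NET, DAT). Blockers of competing transporters were included. Test compound was run as 8-point curves from 10 to 10,000 nM, in triplicate on three occasions. Filtration and scintillation counting; EC50 from non-linear regression.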

SERT, DAT, and NET = assay type: biochemical, rat; conditions: SERT versus DAT and NET
Method in brief: as §1

[1] = cited from earlier work; for MDMA-like effects in humans: human
[2] = S(+) versus R(−) isomer of EDMA

Chain of NET (Q63380 1-617): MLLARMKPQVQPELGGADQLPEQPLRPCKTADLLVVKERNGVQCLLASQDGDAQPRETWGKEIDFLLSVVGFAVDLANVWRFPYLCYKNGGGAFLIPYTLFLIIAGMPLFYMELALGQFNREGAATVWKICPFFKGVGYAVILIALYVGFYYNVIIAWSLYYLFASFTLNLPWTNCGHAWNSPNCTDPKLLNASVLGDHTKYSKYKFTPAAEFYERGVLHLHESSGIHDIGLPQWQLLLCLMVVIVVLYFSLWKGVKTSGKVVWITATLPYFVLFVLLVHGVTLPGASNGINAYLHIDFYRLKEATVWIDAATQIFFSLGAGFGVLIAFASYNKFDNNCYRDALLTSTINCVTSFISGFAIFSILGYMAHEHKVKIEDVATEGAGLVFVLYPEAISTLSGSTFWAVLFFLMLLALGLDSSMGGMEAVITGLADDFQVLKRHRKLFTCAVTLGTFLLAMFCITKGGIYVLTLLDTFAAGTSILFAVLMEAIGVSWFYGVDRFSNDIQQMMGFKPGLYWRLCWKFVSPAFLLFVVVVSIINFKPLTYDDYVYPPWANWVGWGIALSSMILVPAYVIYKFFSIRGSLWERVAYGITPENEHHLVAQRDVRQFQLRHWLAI
Chain of DAT (P23977 whole entry): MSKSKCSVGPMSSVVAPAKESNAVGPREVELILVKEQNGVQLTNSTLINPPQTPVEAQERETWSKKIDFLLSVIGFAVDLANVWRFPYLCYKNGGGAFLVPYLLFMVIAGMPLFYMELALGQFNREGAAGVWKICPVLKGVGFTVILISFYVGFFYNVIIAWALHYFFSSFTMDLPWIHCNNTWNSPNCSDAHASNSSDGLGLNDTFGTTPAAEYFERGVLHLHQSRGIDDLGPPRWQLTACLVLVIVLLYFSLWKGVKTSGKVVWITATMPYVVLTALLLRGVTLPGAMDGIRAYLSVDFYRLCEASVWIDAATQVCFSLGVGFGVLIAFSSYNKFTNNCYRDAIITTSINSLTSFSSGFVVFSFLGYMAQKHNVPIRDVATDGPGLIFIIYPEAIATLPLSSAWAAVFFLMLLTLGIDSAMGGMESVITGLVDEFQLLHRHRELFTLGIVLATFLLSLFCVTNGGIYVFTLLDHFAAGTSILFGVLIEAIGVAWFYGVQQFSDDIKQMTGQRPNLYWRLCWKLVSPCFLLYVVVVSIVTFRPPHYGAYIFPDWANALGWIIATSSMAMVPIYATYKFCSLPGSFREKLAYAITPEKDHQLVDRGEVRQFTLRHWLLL

CN[C@@H](C)Cc1ccc2c(c1)OCCO2 [S(+)EDMA [(S)3], S(+)1-(3,4-Ethylenedioxyphenyl)-N-methyl-2-aminopropane hydrochloride]
fold more potent than R(−) enantiomer at DAT (DAT; [2]): 50 fold
fold more potent than R(−) enantiomer at NET (NET; [2]): 8 fold
fold more potent than R(−) enantiomer at SERT (SERT; [2]): about 6 fold

CN[C@H](C)Cc1ccc2c(c1)OCCO2 [R(−)EDMA [(R)3], R(−)1-(3,4-Ethylenedioxyphenyl)-N-methyl-2-aminopropane hydrochloride]
transporter selectivity as releaser (SERT, DAT, and NET): more SERT-selective

CNC(C)Cc1ccc2c(c1)OCCO2 (racemic) [(±)EDMA (3), (±)-1-(3,4-Ethylenedioxyphenyl)-N-methyl-2-aminopropane hydrochloride]
transporter selectivity as releaser (SERT, DAT, and NET): slightly more selective for SERT over DAT and NET
fold less potent than (±)MDMA (1) as releaser at DAT (DAT; compared with (±)MDMA (1)): 8 fold
fold less potent than (±)MDMA (1) as releaser at NET (NET; compared with (±)MDMA (1)): 4.5 fold
MDMA-like effects in humans ([1]; 200 mg): fails to produce similar effects
MDMA-like effects in humans ([1]; 250 mg): threshold
release potency at SERT relative to potency at DAT (SERT; SERT versus DAT): approximately six times
release potency at SERT relative to potency at NET (SERT; SERT versus NET): three times
potency as releaser at SERT relative to (±)MDMA (1) (SERT; compared with (±)MDMA (1)): approximately half the potency

CNC(C)Cc1ccc2c(c1)OCO2 (racemic) [(±)MDMA (1), N-methyl-(3,4-methylenedioxyphenyl)-2-aminopropane, reference compound]
transporter selectivity as releaser (SERT, DAT, and NET): nearly equipotent
behaviorally active total human dose ([1]; p.o.): 80 to 150 mg
